In ChEMBL document CHEMBL1133691 (J Med Chem, 2000):

Assays:
Rattus norvegicus [1] = assay: Area under curve in male SD rats was observed after oral administration in rat; assay type: ADME, organism-based; conditions: in vivo
[2] = time required to reach maximum concentration (Cmax) after oral administration in rat; assay type: ADME, organism-based; conditions: in vivo
[3] = plasma half life was observed after intravenous administration in rat; assay type: ADME, organism-based
Summary of the method: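 Male SD rats (233-264 g), three per route; 1 μmol/kg given as a tail-vein bolus in DMA:PEG400:citrate buffer (40:40:20) vehicle at 2 μmol/mL, no anaesthesia. Tail-vein blood sampled at 2, 10, 30, 60, 120, 240 and 360 min; plasma ethanol-precipitated and analysed by LC-MS/MS against spiked-plasma standard curves. Values are means ± SD, n = 3.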

Rattus norvegicus [4] = assay: Area under curve in male SD rats was observed after intravenous administration in rat; assay type: ADME, organism-based; conditions: in vivo
Summary of the method: (§1)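 Male SD rats (233-264 g), 3 per group, given a 1 μmol/kg intravenous bolus into a tail vein in DMA:PEG400:citrate buffer (40:40:20), formulated at 2 μmol/mL. No anaesthesia. Tail-vein blood was sampled at 2, 10, 30, 60, 120, 240 and 360 min. Plasma was ethanol-precipitated and analysed by LC-MS/MS against spiked-plasma standard curves. Values are mean ± SD.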

[5] = plasma clearance was observed after intravenous administration in rat; assay type: ADME, organism-based; summary of the method: as §1
Rattus norvegicus [6] = assay: mean peak plasma concentration was observed after oral administration in rat; assay type: ADME, organism-based; design: route oral; conditions: in vivo
[7] = Oral bioavailability; assay type: ADME, organism-based; conditions: rat, in vivo
Rattus norvegicus [8] = assay: mean peak plasma concentration was observed after intravenous administration in rat; assay type: ADME, organism-based; design: route intravenous; conditions: in vivo; summary of the method: as §1
[9] = volume of distribution at steady state was observed after intravenous administration in rat; assay type: ADME, organism-based; conditions: in vivo, read-out: Vss; summary of the method: as §1
[10] = Plasma half life was observed after intravenous administration in rat; assay type: ADME, organism-based; summary of the method: as §1
[11] = Volume of distribution at steady state was observed after intravenous administration in rat; assay type: ADME, organism-based; conditions: in vivo, read-out: Vss; summary of the method: as §1
Rattus norvegicus [12] = assay: Mean peak plasma concentration was observed after intravenous administration in rat; assay type: ADME, organism-based; design: route intravenous; conditions: in vivo; summary of the method: as §1
[13] = Time required to reach maximum concentration (Cmax) after oral administration in rat; assay type: ADME, organism-based; conditions: in vivo
Dihydrofolate reductase [14] = target: T1, Dihydrofolate reductase (Rattus norvegicus, UniProt Q920D2); assay: Ability to inhibit recombinant rat liver dihydrofolate reductase.
T1 sequence (Q920D2 whole entry): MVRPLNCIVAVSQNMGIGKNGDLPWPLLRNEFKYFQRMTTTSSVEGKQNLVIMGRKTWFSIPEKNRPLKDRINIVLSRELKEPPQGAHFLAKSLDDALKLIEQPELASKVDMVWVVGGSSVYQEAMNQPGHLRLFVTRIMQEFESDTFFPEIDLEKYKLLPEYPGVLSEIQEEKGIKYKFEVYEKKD

[15] = Plasma clearance was observed after intravenous administration in rat; assay type: ADME, organism-based; summary of the method: as §1
Dihydrofolate reductase [16] = target: T2, Dihydrofolate reductase (Homo sapiens, UniProt P00374); assay: Ability to inhibit recombinant human dihydrofolate reductase.
T2 sequence (P00374 whole entry): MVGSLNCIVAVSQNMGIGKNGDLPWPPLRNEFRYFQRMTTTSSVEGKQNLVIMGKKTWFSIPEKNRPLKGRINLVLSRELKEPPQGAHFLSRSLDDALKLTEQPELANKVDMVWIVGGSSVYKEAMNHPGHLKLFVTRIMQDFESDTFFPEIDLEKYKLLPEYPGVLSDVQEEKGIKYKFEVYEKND

Rattus norvegicus [17] = assay: Mean peak plasma concentration was observed after oral administration in rat; assay type: ADME, organism-based; design: route oral; conditions: in vivo

| Compound | AUC (Rattus norvegicus [1]) | Tmax [2] | half-life [3] | AUC inf (Rattus norvegicus [4]) | clearance [5] | Cmax (Rattus norvegicus [6]) | bioavailability [7] | Cmax (Rattus norvegicus [8]) | Vd [9] | half-life [10] | Vd [11] | Cmax (Rattus norvegicus [12]) | Tmax [13] | IC50 (Dihydrofolate reductase [14]) | clearance [15] | IC50 (Dihydrofolate reductase [16]) | Cmax (Rattus norvegicus [17]) |
| --- | --- | --- | --- | --- | --- | --- | --- | --- | --- | --- | --- | --- | --- | --- | --- | --- | --- |
| CN(Cc1cnc2nc(N)nc(N)c2n1)c1ccc(C(=O)N[C@@H](CCC(=O)O)C(=O)O)cc1 [METHOTREXATE] | 838 nM·h | 40.2 min | 54 min | 1560 nM·h | 11 mL/min/kg | 266 nM | 5.8% | 8.26 µM | 0.36 L/kg | – | – | – | – | – | – | – | – |
| Nc1nc(N)c2cc(COC(=O)c3ccc(C(=O)N[C@@H](CCC(=O)O)C(=O)O)cc3)ccc2n1 | 384 nM·h | – | – | 1230 nM·h | – | – | 3.4% | – | – | 60 min | 0.42 L/kg | 9.17 µM | 40.2 min | 19.3 nM | 15 mL/min/kg | 125 nM | 144 nM |
| Nc1nc(N)c2nc(COC(=O)c3ccc(C(=O)N[C@@H](CCC(=O)O)C(=O)O)cc3)cnc2n1 | – | – | – | – | – | – | – | – | – | – | – | – | – | 120 nM | – | – | – |
